How the values were obtained:
[1] = Ratio of fraction unbound in Wistar Hannover rat brain to plasma at 1 mg/kg, sc measured at 2 hrs post dose by LC-MS/MS analysis; format: ADME, organism-based; conditions: in vivo
[2] = Drug uptake in Wistar Hannover rat cerebrospinal fluid at 1 mg/kg, sc measured at 0.5 hrs post dose by LC-MS/MS analysis; format: ADME, organism-based; conditions: read-out: Drug uptake
Summary of the method: (§1)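 Rats were dosed subcutaneously at 1 mg/kg. CSF, plasma and brain were sampled at 0.5, 1, 2 and 4 h post dose and analysed for drug concentration. Values are means at each time point.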

[3] = biological target: Histamine H2 receptor (Homo sapiens) (UniProt P25021); assay: Inhibition of human histamine H2 receptor at 10 uM relative to control
[4] = biological target: 5-hydroxytryptamine receptor 1A (Homo sapiens) (UniProt P08908); assay: Inhibition of human 5-HT1A receptor at 10 uM relative to control
[5] = Ratio of fraction unbound in Wistar Hannover rat brain to plasma at 1 mg/kg, sc measured at 1 hr post dose by LC-MS/MS analysis; format: ADME, organism-based; conditions: in vivo
[6] = biological target: 5-hydroxytryptamine receptor 3A (Homo sapiens) (UniProt P46098); assay: Inhibition of human 5-HT3 receptor at 10 uM relative to control
[7] = organism: Homo sapiens; assay: Selectivity ratio of IC50 for full length recombinant human PDE4D3 to IC50 for full length recombinant human PDE1A
Summary of the method: (§2)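 IC50s were measured against recombinant PDEs, all human except PDE6A (bovine). Each enzyme was given its appropriate cAMP or cGMP substrate at below 1/3 of its Km. IC50s are the mean of n = 3 or more. The selectivity ratio is the IC50 for the other PDE divided by the IC50 for PDE1B1 or PDE1A.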

[8] = biological target: Caspase-3 (Homo sapiens) (UniProt P42574); assay: Inhibition of recombinant human Caspase-3 using benzyloxycarbonyl- Asp-Glu-Val-Asp-AFC as substrate at 10 uM after 60 mins by fluorimetric method relative to control
[9] = biological target: Cholecystokinin receptor type A (Homo sapiens) (UniProt P32238); assay: Inhibition of human cholecystokinin CCK1 receptor at 10 uM relative to control
[10] = biological target: cAMP and cAMP-inhibited cGMP 3',5'-cyclic phosphodiesterase 10A (Homo sapiens, UniProt Q9Y233); assay: Inhibition of full length recombinant human PDE10A1 using 3',5'-[3H]cAMP as substrate after 30 mins by scintillation proximity assay
Summary of the method: (§3)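 Enzymes were human except PDE6A, which was bovine. Each was assayed with cAMP or cGMP substrate, as appropriate to the enzyme, at concentrations below 1/3 of Km. IC50 values are mean ± SEM from n = 3 or more.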

[11] = biological target: 5-hydroxytryptamine receptor 4 (Homo sapiens) (UniProt Q13639); assay: Inhibition of human 5-HT4E receptor at 10 uM relative to control
[12] = biological target: Cysteinyl leukotriene receptor 1 (Homo sapiens) (UniProt Q9Y271); assay: Inhibition of human leukotriene D4 receptor at 10 uM relative to control
[13] = organism: Homo sapiens; assay: Selectivity ratio of IC50 for full length recombinant human PDE2A1 to IC50 for full length recombinant human PDE1A; summary of the method: as §2
[14] = biological target: High affinity choline transporter 1 (Homo sapiens) (UniProt Q9GZV3); assay: Displacement of [3H]hemicholinium-3 from recombinant human Choline Transporter at 10 uM after 60 mins by scintillation counting analysis relative to control
[15] = organism: Homo sapiens; assay: Selectivity ratio of IC50 for full length recombinant human PDE1C to IC50 for full length recombinant human PDE1B1; summary of the method: as §2
[16] = biological target: CYP3A4 (Homo sapiens, UniProt P08684); assay: Inhibition of CYP3A4 (unknown origin) at 10 uM relative to control; format: ADME
[17] = organism: Homo sapiens; assay: Selectivity ratio of IC50 for full length recombinant human PDE8B to IC50 for full length recombinant human PDE1B1; summary of the method: as §2
[18] = biological target: Cannabinoid receptor 1 (Homo sapiens) (UniProt P21554); assay: Inhibition of human cannabinoid CB1 receptor at 10 uM relative to control
[19] = organism: Homo sapiens; assay: Selectivity ratio of IC50 for full length recombinant human PDE7B to IC50 for full length recombinant human PDE1B1; summary of the method: as §2
[20] = organism: Homo sapiens; assay: Selectivity ratio of IC50 for full length recombinant human PDE9A1 to IC50 for full length recombinant human PDE1B1; summary of the method: as §2
[21] = biological target: Muscarinic acetylcholine receptor M2 (Homo sapiens) (UniProt P08172); assay: Inhibition of human muscarinic M2 receptor at 10 uM relative to control
[22] = biological target: Histamine H1 receptor (Homo sapiens) (UniProt P35367); assay: Inhibition of human histamine H1 receptor at 10 uM relative to control
[23] = Drug uptake in Wistar Hannover rat cerebrospinal fluid at 1 mg/kg, sc measured at 1 hr post dose by LC-MS/MS analysis; format: ADME, organism-based; conditions: read-out: Drug uptake; summary of the method: as §1
[24] = biological target: Substance-P receptor (Homo sapiens) (UniProt P25103); assay: Inhibition of human NK1 receptor at 10 uM relative to control
[25] = biological target: 5-hydroxytryptamine receptor 6 (Homo sapiens) (UniProt P50406); assay: Inhibition of human 5-HT6 receptor at 10 uM relative to control
[26] = organism: Homo sapiens; assay: Selectivity ratio of IC50 for full length recombinant human PDE2A1 to IC50 for full length recombinant human PDE1B1; summary of the method: as §2
[27] = biological target: Glucocorticoid receptor (Homo sapiens) (UniProt P04150); assay: Inhibition of human glucocorticoid receptor at 10 uM relative to control
[28] = organism: Homo sapiens; assay: Selectivity ratio of IC50 for full length recombinant human PDE3A1 to IC50 for full length recombinant human PDE1A; summary of the method: as §2
[29] = biological target: Rod cGMP-specific 3',5'-cyclic phosphodiesterase subunit alpha (Bos taurus, UniProt P11541); assay: Inhibition of bovine retina PDE6A using 3',5'-[3H]cGMP as substrate after 30 mins by scintillation proximity assay; summary of the method: as §3
[30] = biological target: Kappa-type opioid receptor (Homo sapiens) (UniProt P41145); assay: Inhibition of human kappa opioid receptor at 10 uM relative to control
[31] = biological target: CYP2C9 (Homo sapiens, UniProt P11712); assay: Inhibition of human CYP2C9 at 10 uM relative to control; format: ADME
[32] = biological target: Prostaglandin G/H synthase 2 (Homo sapiens) (UniProt P35354); assay: Inhibition of recombinant human cyclooxygenase 2 using arachidonic acid/ADHP as substrate at 10 uM after 5 mins by Fluorimetric method relative to control
[33] = Ratio of drug uptake in cerebrospinal fluid to fraction unbound in plasma in Wistar Hannover rat at 1 mg/kg, sc measured at 2 hrs post dose by LC-MS/MS analysis; format: ADME, organism-based, CSF/Plasma; conditions: in vivo
[34] = biological target: Sodium-dependent dopamine transporter (Homo sapiens) (UniProt Q01959); assay: Inhibition of dopamine transporter (unknown origin) at 10 uM relative to control
[35] = biological target: High affinity cAMP-specific and IBMX-insensitive 3',5'-cyclic phosphodiesterase 8B (Homo sapiens, UniProt O95263); assay: Inhibition of full length recombinant human PDE8B using 3',5'-[3H]cAMP as substrate after 30 mins by scintillation proximity assay; summary of the method: as §3
[36] = biological target: Melanocortin receptor 3 (Homo sapiens) (UniProt P41968); assay: Inhibition of human Melanocortin 3 receptor at 10 uM relative to control
Sequence of Melanocortin receptor 3 (Homo sapiens) (P41968 whole entry): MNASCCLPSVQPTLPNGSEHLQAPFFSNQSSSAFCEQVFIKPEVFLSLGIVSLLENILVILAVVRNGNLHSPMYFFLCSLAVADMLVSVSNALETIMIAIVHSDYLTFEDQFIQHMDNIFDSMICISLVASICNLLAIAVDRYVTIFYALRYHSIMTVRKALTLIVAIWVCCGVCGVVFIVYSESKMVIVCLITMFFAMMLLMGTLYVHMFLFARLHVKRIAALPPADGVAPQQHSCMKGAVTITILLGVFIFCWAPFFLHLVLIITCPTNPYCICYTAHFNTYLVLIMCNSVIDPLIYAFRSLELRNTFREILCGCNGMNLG

Sequence of Caspase-3 (Homo sapiens) (P42574 29-175 limits assumed): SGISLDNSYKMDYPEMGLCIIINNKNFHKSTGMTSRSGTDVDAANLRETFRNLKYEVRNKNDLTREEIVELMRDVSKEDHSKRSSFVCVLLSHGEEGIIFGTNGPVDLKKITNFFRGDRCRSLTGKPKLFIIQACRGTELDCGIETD
Sequence of Caspase-3 (Homo sapiens) (P42574 176-277 limits assumed): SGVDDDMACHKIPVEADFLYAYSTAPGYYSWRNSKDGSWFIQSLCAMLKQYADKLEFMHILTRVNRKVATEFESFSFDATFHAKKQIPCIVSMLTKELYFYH
Sequence of Muscarinic acetylcholine receptor M2 (Homo sapiens) (P08172 whole entry): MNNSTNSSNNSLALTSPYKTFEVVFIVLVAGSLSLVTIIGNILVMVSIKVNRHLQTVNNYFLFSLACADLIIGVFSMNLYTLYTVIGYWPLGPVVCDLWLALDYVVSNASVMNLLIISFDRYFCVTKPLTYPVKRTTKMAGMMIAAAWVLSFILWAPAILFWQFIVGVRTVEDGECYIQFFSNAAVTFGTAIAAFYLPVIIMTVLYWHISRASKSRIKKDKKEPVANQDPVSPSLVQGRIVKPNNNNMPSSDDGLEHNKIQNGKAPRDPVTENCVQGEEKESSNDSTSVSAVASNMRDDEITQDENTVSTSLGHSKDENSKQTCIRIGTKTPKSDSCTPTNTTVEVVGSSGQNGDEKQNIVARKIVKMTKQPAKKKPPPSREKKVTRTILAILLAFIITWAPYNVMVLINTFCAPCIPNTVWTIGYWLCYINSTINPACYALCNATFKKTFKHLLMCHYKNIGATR
Sequence of Cannabinoid receptor 1 (Homo sapiens) (P21554 whole entry): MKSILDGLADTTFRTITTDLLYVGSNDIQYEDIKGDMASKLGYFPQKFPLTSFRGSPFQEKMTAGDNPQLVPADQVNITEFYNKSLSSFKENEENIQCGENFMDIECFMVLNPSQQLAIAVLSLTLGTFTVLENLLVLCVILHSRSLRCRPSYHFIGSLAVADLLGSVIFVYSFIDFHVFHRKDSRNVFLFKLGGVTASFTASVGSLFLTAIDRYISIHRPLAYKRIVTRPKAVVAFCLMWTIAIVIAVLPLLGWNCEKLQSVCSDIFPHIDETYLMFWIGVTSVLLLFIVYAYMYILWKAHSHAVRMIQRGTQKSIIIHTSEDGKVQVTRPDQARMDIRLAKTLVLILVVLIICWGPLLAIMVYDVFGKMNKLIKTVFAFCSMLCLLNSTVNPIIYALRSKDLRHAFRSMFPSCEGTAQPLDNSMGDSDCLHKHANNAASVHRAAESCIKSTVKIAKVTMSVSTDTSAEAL
Sequence of Kappa-type opioid receptor (Homo sapiens) (P41145 whole entry): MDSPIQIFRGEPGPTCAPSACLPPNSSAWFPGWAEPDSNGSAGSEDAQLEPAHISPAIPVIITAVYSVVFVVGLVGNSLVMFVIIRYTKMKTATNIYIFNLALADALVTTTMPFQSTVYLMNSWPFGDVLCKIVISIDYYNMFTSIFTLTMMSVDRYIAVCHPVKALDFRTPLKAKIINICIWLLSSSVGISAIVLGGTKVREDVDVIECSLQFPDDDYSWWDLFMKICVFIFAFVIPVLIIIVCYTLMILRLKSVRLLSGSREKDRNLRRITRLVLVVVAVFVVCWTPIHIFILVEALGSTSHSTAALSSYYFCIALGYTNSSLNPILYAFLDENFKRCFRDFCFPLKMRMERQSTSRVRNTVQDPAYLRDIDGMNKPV
Sequence of 5-hydroxytryptamine receptor 1A (Homo sapiens) (P08908 whole entry): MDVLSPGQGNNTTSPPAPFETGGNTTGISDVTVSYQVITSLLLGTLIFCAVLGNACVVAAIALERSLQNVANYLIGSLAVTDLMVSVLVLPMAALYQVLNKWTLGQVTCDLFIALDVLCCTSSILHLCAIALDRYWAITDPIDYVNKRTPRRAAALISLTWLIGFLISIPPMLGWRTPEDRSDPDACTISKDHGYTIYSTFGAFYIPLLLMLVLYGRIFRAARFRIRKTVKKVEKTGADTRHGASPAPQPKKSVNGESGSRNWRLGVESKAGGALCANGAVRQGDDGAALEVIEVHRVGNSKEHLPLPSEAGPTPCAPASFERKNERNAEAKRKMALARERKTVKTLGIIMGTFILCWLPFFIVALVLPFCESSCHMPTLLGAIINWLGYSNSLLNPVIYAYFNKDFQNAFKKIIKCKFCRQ
Sequence of Histamine H1 receptor (Homo sapiens) (P35367 whole entry): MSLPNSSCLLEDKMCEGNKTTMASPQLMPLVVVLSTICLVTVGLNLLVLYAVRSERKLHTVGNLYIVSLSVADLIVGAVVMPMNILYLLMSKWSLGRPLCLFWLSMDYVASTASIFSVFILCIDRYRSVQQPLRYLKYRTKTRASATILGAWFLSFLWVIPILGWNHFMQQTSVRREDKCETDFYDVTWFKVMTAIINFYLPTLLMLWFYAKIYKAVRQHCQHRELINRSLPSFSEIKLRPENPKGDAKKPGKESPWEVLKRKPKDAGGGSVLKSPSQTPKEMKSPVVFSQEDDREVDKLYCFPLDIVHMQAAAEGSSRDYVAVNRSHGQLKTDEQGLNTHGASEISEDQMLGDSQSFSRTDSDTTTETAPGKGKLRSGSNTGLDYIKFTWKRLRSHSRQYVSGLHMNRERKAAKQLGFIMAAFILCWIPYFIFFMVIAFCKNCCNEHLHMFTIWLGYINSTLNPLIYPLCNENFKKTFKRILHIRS
Sequence of Cholecystokinin receptor type A (Homo sapiens) (P32238 whole entry): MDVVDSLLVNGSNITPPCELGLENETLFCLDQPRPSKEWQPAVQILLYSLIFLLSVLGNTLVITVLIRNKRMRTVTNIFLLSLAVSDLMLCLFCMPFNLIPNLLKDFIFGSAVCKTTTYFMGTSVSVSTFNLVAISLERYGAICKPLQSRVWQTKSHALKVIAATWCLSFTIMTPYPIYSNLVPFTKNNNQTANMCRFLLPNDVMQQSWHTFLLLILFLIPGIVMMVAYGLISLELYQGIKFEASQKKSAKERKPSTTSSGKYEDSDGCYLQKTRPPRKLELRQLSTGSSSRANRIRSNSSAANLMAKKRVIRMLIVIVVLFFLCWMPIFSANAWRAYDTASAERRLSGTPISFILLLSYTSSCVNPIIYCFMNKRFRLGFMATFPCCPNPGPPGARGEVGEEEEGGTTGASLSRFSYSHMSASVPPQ
Sequence of CYP3A4 (P08684 whole entry): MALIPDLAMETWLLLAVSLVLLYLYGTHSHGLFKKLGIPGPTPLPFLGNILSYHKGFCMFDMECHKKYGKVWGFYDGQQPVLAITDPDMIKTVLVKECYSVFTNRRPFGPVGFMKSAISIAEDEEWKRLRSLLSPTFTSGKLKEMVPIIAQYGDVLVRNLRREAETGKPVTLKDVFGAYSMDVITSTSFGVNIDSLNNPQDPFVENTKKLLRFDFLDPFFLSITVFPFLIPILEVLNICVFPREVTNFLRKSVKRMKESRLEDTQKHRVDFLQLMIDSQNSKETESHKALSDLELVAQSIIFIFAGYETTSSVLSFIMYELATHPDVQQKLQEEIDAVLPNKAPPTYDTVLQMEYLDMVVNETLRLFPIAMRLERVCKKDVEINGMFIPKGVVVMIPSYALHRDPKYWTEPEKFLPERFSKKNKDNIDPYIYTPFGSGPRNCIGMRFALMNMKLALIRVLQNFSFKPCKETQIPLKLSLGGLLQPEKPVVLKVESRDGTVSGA
Sequence of Histamine H2 receptor (Homo sapiens) (P25021 whole entry): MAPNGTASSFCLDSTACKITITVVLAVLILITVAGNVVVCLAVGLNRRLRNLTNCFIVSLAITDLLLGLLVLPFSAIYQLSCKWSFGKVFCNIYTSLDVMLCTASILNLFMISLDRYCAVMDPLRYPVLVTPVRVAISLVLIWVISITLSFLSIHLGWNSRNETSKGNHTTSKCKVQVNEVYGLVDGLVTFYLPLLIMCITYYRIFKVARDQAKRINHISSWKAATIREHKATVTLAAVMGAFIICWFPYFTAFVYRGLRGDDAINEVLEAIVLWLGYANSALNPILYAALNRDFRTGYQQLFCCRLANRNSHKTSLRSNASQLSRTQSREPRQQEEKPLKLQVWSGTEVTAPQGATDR
Sequence of High affinity choline transporter 1 (Homo sapiens) (Q9GZV3 whole entry): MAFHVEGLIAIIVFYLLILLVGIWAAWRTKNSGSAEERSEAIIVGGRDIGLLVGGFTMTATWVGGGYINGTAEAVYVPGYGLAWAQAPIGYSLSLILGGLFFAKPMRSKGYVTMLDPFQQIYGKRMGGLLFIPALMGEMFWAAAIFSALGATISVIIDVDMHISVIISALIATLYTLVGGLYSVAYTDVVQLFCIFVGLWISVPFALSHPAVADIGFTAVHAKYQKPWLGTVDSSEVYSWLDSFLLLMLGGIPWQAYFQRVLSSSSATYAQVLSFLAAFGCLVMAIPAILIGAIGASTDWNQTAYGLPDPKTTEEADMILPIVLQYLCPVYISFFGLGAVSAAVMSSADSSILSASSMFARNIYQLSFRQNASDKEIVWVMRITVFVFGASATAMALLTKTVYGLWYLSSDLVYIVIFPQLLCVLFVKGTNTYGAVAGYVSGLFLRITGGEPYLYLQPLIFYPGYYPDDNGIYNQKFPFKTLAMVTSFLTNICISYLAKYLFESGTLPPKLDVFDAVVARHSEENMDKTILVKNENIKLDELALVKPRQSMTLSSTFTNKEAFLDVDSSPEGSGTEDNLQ

COc1ccc2c(N[C@@H](C)Cc3cc(C)[nH]n3)ncnc2c1OC
Ratio [1]: 0.05 | concentration at 0.5 h [2]: 21 nM | inhibition [3]: < 50% | inhibition [4]: < 50% | Ratio [5]: 0.03 | inhibition [6]: < 50% | Ratio IC50 [7]: 626 | inhibition [8]: < 50% | inhibition [9]: < 50% | IC50 [10]: 409 nM | inhibition [11]: < 50% | inhibition [12]: < 50% | Ratio IC50 [13]: 1130 | inhibition [14]: < 50% | Ratio IC50 [15]: 4.2 | inhibition at 10 µM [16]: < 50% | Ratio IC50 [17]: 1700 | inhibition [18]: < 50% | Ratio IC50 [19]: 4540 | Ratio IC50 [20]: > 22000 | inhibition [21]: < 50% | inhibition [22]: < 50% | concentration at 1 h [23]: 16 nM | inhibition [24]: < 50% | inhibition [25]: < 50% | Ratio IC50 [26]: 5230 | inhibition [27]: < 50% | Ratio IC50 [28]: 3170 | IC50 [29]: > 142 nM | inhibition [30]: < 50% | inhibition at 10 µM [31]: < 50% | inhibition [32]: < 50% | Ratio [33]: 0.2 | inhibition [34]: < 50% | IC50 [35]: 15500 nM | inhibition [36]: < 50%

Reference: ChEMBL document CHEMBL4118152, “Discovery of Potent and Selective Periphery-Restricted Quinazoline Inhibitors of the Cyclic Nucleotide Phosphodiesterase PDE1” (J Med Chem, 2018)
